# Experimental data gathered from unrelated publications.
# Protocols differ between the studies behind these lines.
# LRRK2: Leucine-rich repeat serine/threonine-protein kinase 2 (LRRK2, Homo sapiens, UniProt Q5S007)
# LRRK2 G2019S: Leucine-rich repeat serine/threonine-protein kinase 2 (LRRK2, Homo sapiens, UniProt Q5S007, G2019S)
Structure (SMILES),target,effect on,action,technique,concentration,quantity,result
O=C(Nc1cnc(Oc2ccc(F)cc2)nc1)N1CCc2ncccc2[C@@H]1c1ccc(F)cc1,LRRK2,cell-free assay,,competition with immobilised ligand,1 µM,remaining binding,83%
O=C1NC(=O)c2cc(Nc3ccc(F)cc3)c(Nc3ccc(F)cc3)cc21,LRRK2,cell-free assay,,,0.5 µM,remaining signal,99.8%
CC(C)(C)c1nc(-c2cccc(NS(=O)(=O)c3c(F)cccc3F)c2F)c(-c2ccnc(N)n2)s1,LRRK2,enzyme activity,inhibitor,radiometric,1 µM,remaining activity,102%
CN(C)C1CCN(CC#Cc2nn(C3CCCC3)c3nc(NCc4ccccc4)ncc23)C1 (centres unmarked),LRRK2,enzyme activity,inhibitor,FRET,10 µM,inhibition,7%
Cc1cnc(NC2CCOCC2)nc1-n1cnc(C(=O)NC(CN)c2cc(F)cc(Cl)c2)c1 (centres unmarked),LRRK2,enzyme activity,inhibitor,radiometric,1 µM,remaining activity,95%
O=C1Nc2ccc(Cl)cc2C1=Cc1cc(Cl)c(O)c(Cl)c1,LRRK2,cell-free assay,,,0.5 µM,remaining signal,11%
CCc1ccccc1C(=O)Nc1n[nH]c2c(C)c(F)c(C3C(C#N)=C(C)N(C)C(C)=C3C#N)cc12,LRRK2 G2019S,cell-free assay,,competition with immobilised ligand,1 µM,remaining binding,100%
C[C@@H]1CCN(c2nccc(-c3cnn4ncccc34)n2)C1,LRRK2,binding,,,1 µM,remaining binding,59%
CN([C@@H]1CCc2c(CC(=O)O)c3cc(S(C)(=O)=O)ccc3n2C1)S(=O)(=O)c1ccc(F)cc1,LRRK2,cell-free assay,,competition with immobilised ligand,1 µM,remaining binding,100%
Cc1cnn2ncc(-c3ccnc(N(C)C)n3)c2c1,LRRK2 G2019S,binding,,,1 µM,remaining binding,100%
O=C(Nc1cnn(-c2csc(C(=O)NC3COC3)c2)c1)Nc1c(F)cccc1Cl,LRRK2,enzyme activity,inhibitor,,5 µM,remaining activity,91.3%
CN(C)c1ncc(F)c(-c2cnn3ncccc23)n1,LRRK2,binding,,,1 µM,remaining binding,50%
COc1cc(-c2cc(-c3ccc(N4CCNCC4)cc3)cnc2N)cc(OC)c1OC,LRRK2,enzyme activity,inhibitor,,1 µM,inhibition,33%
N[C@@H]1CCN(c2nccc(-c3cnn4ncccc34)n2)C1,LRRK2 G2019S,binding,,,1 µM,remaining binding,100%
C[C@H](NC(=O)c1cnc2n1[C@](C)(Cc1ccc(C#N)cc1)C(=O)N2c1cc(Cl)c(F)c(Cl)c1)C(=O)NC1(c2ccccn2)CC1,LRRK2 G2019S,cell-free assay,,competition with immobilised ligand,1 µM,remaining binding,100%
CC(C)(O)[C@H]1CC[C@H](Nc2ccc3ncc(-c4cccc(C(F)(F)F)c4)n3n2)CC1,LRRK2,enzyme activity,inhibitor,,1 µM,remaining activity,66.1%
COc1ccc2c(c1)O[C@@H](c1ccc(OC)c(OC)c1)C[C@H]2NC(=O)C1(c2ccc3c(c2)OC(F)(F)O3)CC1,LRRK2,cell-free assay,,competition with immobilised ligand,1 µM,remaining binding,87%
Cc1ccc(C(=O)Nc2ccc(CN3CCN(C)CC3)c(C(F)(F)F)c2)cc1C#Cc1cnc2cccnn12,LRRK2 G2019S,enzyme activity,inhibitor,,23.5 nM,remaining activity,99%
Cc1sc(C(=O)NC2COC2)cc1-n1cc(NC(=O)Nc2c(F)cccc2Cl)cn1,LRRK2,enzyme activity,inhibitor,,10 µM,remaining activity,101%
COc1cc(Cl)c(C(=O)N[C@@H](CN[C@H]2CC[C@@H](N)CC2)Cc2ccc(C#N)cc2)cc1-c1ccc(CN[C@H](C)c2ccc(C)cc2)o1,LRRK2,enzyme activity,inhibitor,,1 µM,remaining activity,104%
CN(C)CC#Cc1ccc(OCCCc2sc(N3CCc4cccc(C(=O)Nc5nc6ccccc6s5)c4C3)nc2C(=O)O)c(F)c1,LRRK2 G2019S,cell-free assay,,competition with immobilised ligand,1 µM,remaining binding,100%
CN1CC(Oc2cnc(C#N)cc2-c2ccn3nc(NC(=O)C4CC4)cc3c2)C1,LRRK2,enzyme activity,inhibitor,,1 µM,inhibition,-19%
O=C(O)[C@H]1[C@H](Cn2nnc3ccccc3c2=O)CC[C@@H]1C(=O)c1ccc(OCCC2CCOCC2)cc1,LRRK2 G2019S,cell-free assay,,competition with immobilised ligand,1 µM,remaining binding,100%
CCN(CC)CCNC(=O)c1c(C)[nH]c(/C=C2\C(=O)Nc3ccc(F)cc32)c1C,LRRK2,cell-free assay,,,0.5 µM,remaining signal,3.34%
COCCOc1nc(-c2ccc(Cl)nc2)nc2c1CN(C(=O)c1ncn3ccccc13)CC2,LRRK2,cell-free assay,,competition with immobilised ligand,0.1 µM,remaining binding,100%
Nc1ncnc2occ(-c3ccc(NC(=O)Nc4cc(C(F)(F)F)ccc4F)cc3)c12,LRRK2,cell-free assay,inhibitor,,20 µM,remaining signal,5.2%
